The text below walks through data of ChEMBL document CHEMBL3098028, “Synthesis and in vitro and in vivo pharmacological evaluation of new 4-aminoquinoline-based compounds” (ACS Med Chem Lett, 2013).

Data set [1] concerns Plasmodium falciparum. The data set can be described thus: Antiplasmodial activity against chloroquine-resistant Plasmodium falciparum W2 after 24 hrs by [3H]hypoxanthine incorporation assay. The data set is classed as functional, organism-based. The procedure, abridged: (§1)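 Antiplasmodial testing was done at the Swiss Tropical and Public Health Institute. Chloroquine, the reference drug, was tested as its diphosphate salt.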

The nature of data set [2]: Kinetic solubility of the compound in phosphate buffered saline at pH 7.4 after 2 hrs by HPLC analysis. The class given is physicochemical. To be noted: read-out: Kinetic_solubility.
For data set [3], the system named is Plasmodium falciparum. The data set can be described thus: Antiplasmodial activity against chloroquine-sensitive Plasmodium falciparum 3D7 after 24 hrs by [3H]hypoxanthine incorporation assay. The class given is functional, organism-based. The procedure, abridged: as §1
Data set [4] has as its system Plasmodium falciparum. The data set can be described thus: Antiplasmodial activity against chloroquine-resistant Plasmodium falciparum K1 after 24 hrs by [3H]hypoxanthine incorporation assay. The class given is functional, organism-based. The method in brief:
as §1

Data set [5] can be described thus: Kinetic solubility of the compound in 0.01 M HCl at pH 2 after 2 hrs by HPLC analysis. The data set is classed as physicochemical. The settings on record: read-out: Kinetic_solubility.
Data set [6] has as its system Plasmodium falciparum. The data set can be described thus: Resistance index, ratio of IC50 for chloroquine-resistant Plasmodium falciparum K1 to IC50 for chloroquine-sensitive Plasmodium falciparum 3D7. The data set is classed as functional.
Data set [7] has as its system Plasmodium berghei. The data set can be described thus: Antimalarial activity against Plasmodium berghei ANKA infected in C57BL/6 mouse assessed as reduction in parasitemia at 10 mg/kg, po qd for 4 days measured on day 7 by light microscopic analysis relative to control. The class given is functional. On the set-up: scale not given: the % may be the effect or the level left. The procedure, abridged: (§2)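 Male C57/BL6 mice were infected with P. berghei ANKA and dosed orally once daily for four days at 1, 10, 5 or 20 mg/kg, with 5 mice per dose group. The negative control received blank formulation solution. Blood smears were taken on days 3, 5 and 7, and parasitemia was read by light microscopy. The result is % parasitemia reduction on day 7 versus placebo.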

Data set [8] relates to CHO. The data set can be described thus: Cytotoxicity against CHO cells. The class given is cell-based. To be noted: Cricetulus griseus.
Data set [9] deals with Plasmodium berghei. The data set can be described thus: Antimalarial activity against Plasmodium berghei ANKA infected in C57BL/6 mouse assessed as reduction in parasitemia at 20 mg/kg, po qd for 4 days measured on day 7 by light microscopic analysis relative to control. The class given is functional. On the set-up: scale not given: the % may be the effect or the level left. The method in brief: as §2

Data set [10] concerns Liver microsome. The data set can be described thus: Drug metabolism in rat liver microsomes assessed as 4-(2-((1-tert-butyl-1H-tetrazol-5-yl)(4-chlorophenyl)methylamino)ethylamino)-7-chloroquinoline 1-oxide level at 5 uM after 1 hr by LC-MS/MS analysis. The class given is ADME. A general note: Liver microsomes are a subcellular fraction often used to study metabolism.
Data set [11] in a line: Hepatic extraction ratio in mouse liver microsomes at 1 uM after 40 mins. To be noted: read-out: ERH. The class given is ADME, Microsome.
The test system of data set [12] is Mus musculus. The data set can be described thus: AUC (0 to infinity) in C57BL/6 mouse at 2.5 mg/kg, iv. The data set is classed as ADME, organism-based, Plasma. On the set-up: time infinity, dose 2.5 mg/kg, route intravenous. To be noted: in vivo. The procedure, abridged: (§3)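 Healthy male C57/BL6 mice received a single intravenous dose (2.5 or 5.0 mg/kg) or oral dose (20 or 40 mg/kg). Plasma concentrations were followed over time to give AUC0-∞ in min·μmol/L, alongside t1/2, CL, Vd, Vss, Cmax, Tmax and oral bioavailability. Values are means of five animals.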

Data set [13] deals with Mus musculus. The data set can be described thus: AUC (0 to infinity) in C57BL/6 mouse at 40 mg/kg, po. The data set is classed as ADME, organism-based, Plasma. On the set-up: time infinity, dose 40 mg/kg, route oral. The settings on record: in vivo. The procedure, abridged: as §3
The nature of data set [14]: Hepatic extraction ratio in human liver microsomes at 1 uM after 40 mins. The class given is ADME. The settings on record: read-out: ERH.
The test system of data set [15] is Liver microsome. The data set can be described thus: Drug metabolism in human liver microsomes assessed as 4-(2-((1-tert-butyl-1H-tetrazol-5-yl)(4-chlorophenyl)methylamino)ethylamino)-7-chloroquinoline 1-oxide level at 5 uM after 1 hr by LC-MS/MS analysis. The class given is ADME.
The test system of data set [16] is Plasmodium berghei. The data set can be described thus: Antimalarial activity against Plasmodium berghei ANKA infected in C57BL/6 mouse assessed as reduction in parasitemia at 5 mg/kg, po qd for 4 days measured on day 7 by light microscopic analysis relative to control. More on the design: scale not given: the % may be the effect or the level left. The class given is functional. The method in brief: as §2

The nature of data set [17]: Drug metabolism in hepatocytes (unknown origin) assessed as 2-(5-((4-chlorophenyl)(2-(7-chloroquinolin-4-ylamino)ethylamino)methyl)-1H-tetrazol-1-yl)-2-methylpropan-1-ol level at 5 uM after 6 hrs by LC-MS/MS analysis. The data set is classed as ADME, cell-based, Hepatocyte.
Data set [18] relates to Mus musculus. The data set can be described thus: AUC (0 to infinity) in C57BL/6 mouse at 20 mg/kg, po. The class given is ADME, organism-based, Plasma. On the set-up: time infinity, dose 20 mg/kg, route oral. The settings on record: in vivo. The method in brief:
as §3

Data set [19] has as its system Liver microsome. The data set can be described thus: Drug metabolism in rat liver microsomes assessed as 2-(5-((4-chlorophenyl)(2-(7-chloroquinolin-4-ylamino)ethylamino)methyl)-1H-tetrazol-1-yl)-2-methylpropan-1-ol level at 5 uM after 1 hr by LC-MS/MS analysis. The data set is classed as ADME.
Data set [20] in a line: Drug metabolism in hepatocytes (unknown origin) assessed as 4-(2-((1-tert-butyl-1H-tetrazol-5-yl)(4-chlorophenyl)methylamino)ethylamino)-7-chloroquinoline 1-oxide level at 5 uM after 6 hrs by LC-MS/MS analysis. The data set is classed as ADME, cell-based, Hepatocyte.
Data set [21] has as its system Liver microsome. The data set can be described thus: Drug metabolism in human liver microsomes assessed as 2-(5-((4-chlorophenyl)(2-(7-chloroquinolin-4-ylamino)ethylamino)methyl)-1H-tetrazol-1-yl)-2-methylpropan-1-ol level at 5 uM after 1 hr by LC-MS/MS analysis. The data set is classed as ADME.
For data set [22], the system named is Plasmodium berghei. The data set can be described thus: Antimalarial activity against Plasmodium berghei ANKA infected in C57BL/6 mouse assessed as reduction in parasitemia at 1 mg/kg, po qd for 4 days measured on day 7 by light microscopic analysis relative to control. The data set is classed as functional. On the set-up: scale not given: the % may be the effect or the level left. The method in brief: as §2

The subject of data set [23] is Mus musculus. The data set can be described thus: AUC (0 to infinity) in C57BL/6 mouse at 5 mg/kg, iv. The class given is ADME, organism-based, Plasma. On the set-up: dose 5 mg/kg, route intravenous, time infinity. To be noted: in vivo. The procedure, abridged: as §3
For data set [24], the system named is Plasmodium berghei. The data set can be described thus: Antimalarial activity against Plasmodium berghei ANKA infected in C57BL/6 mouse assessed as reduction in parasitemia at 15 mg/kg, po qd for 4 days measured on day 7 by light microscopic analysis relative to control. The data set is classed as functional. On the set-up: scale not given: the % may be the effect or the level left.

Converted amounts (≈) assume the structure as drawn.

The IC50 is the point on the concentration scale where inhibition reaches its midpoint. `CC(C)(C)n1nnnc1C(NCCNc1ccnc2cc(Cl)ccc12)c1ccccc1` (stereo not drawn): the IC50 in data set [1] turned out to be 69 nM; in data set [3] it was 5 nM; in [4], 38 nM. For the same molecule, the solubility kinetic at 2 h in data set [2] is 111 µM (≈ 48.4 µg/mL); in data set [5], more than 200 µM. The “Ratio IC50” value in data set [6] was determined as 7.6.
Consider `Cc1ccc(C(NCCNc2ccnc3cc(Cl)ccc23)c2nnn[nH]2)cc1` (stereo not drawn), for which the IC50 in [4] was found to be 17400 nM.
Consider `Clc1ccc2c(NCCNC(c3ccc(Cl)c(Cl)c3)c3nnn[nH]3)ccnc2c1` (stereo not drawn), for which the solubility kinetic at 2 h in [2] is 70.1 µM (≈ 31.5 µg/mL); in data set [5] it was 191 µM (≈ 85.7 µg/mL). In addition, the concentration for half-maximal inhibition (IC50) in [4] amounted to 4390 nM.
For `Clc1ccc(C(NCCNc2ccnc3cc(Cl)ccc23)c2nnn[nH]2)cc1` (stereo not drawn), in that order: 164 µM (≈ 67.9 µg/mL), more than 200 µM and 2380 nM.
Molecule `Clc1ccc2c(NCCCNC(c3ccccc3)c3nnn[nH]3)ccnc2c1` (stereo not drawn) had a 50% inhibitory concentration (IC50) in data set [4] of 14300 nM.
Still for that read-out and setting: next, `Clc1ccc2c(NCCCCNC(c3ccccc3)c3nnn[nH]3)ccnc2c1` (stereo not drawn): 6850 nM.
With `COc1ccc(C(NCCNc2ccnc3cc(Cl)ccc23)c2nnnn2C(C)(C)C)cc1` (stereo not drawn), the figures for the IC50 in data set [1], in [3] and in data set [4] were 46 nM, 3820 nM and 155 nM, respectively. In data set [6], the “Ratio IC50” value came to 0.041.
A word on the AUC: it is the area under the concentration-time curve, a measure of exposure. `CC(C)(C)n1nnnc1C(NCCNc1ccnc2cc(Cl)ccc12)c1ccc(Cl)c(Cl)c1` (stereo not drawn): the 50% inhibitory concentration (IC50) in [1] stood at 30.5 nM; in data set [8], 10500 nM; in [3], 0.4 nM; in [4], 8 nM. Moreover, the solubility kinetic at 2 h in [2] worked out at 25 µM (≈ 12.6 µg/mL); in data set [5] it was 194 µM (≈ 97.9 µg/mL). The Activity in [7] is 41.4%; in data set [9], 44.5%; in data set [16], 46.9%; in data set [22], 22.7%. Besides, the Drug metabolism result in [10], in [15], in data set [17], in data set [19], in data set [20] and in data set [21] was “Active” each time. The hepatic extraction ratio at 40 min, 1 µM in data set [11] and in [14] was more than 0.8 throughout. The exposure (AUC) in data set [12] is 104 µmol·min/L; in data set [13], 287 µmol·min/L; in data set [18] it was 256 µmol·min/L; in data set [23], 222 µmol·min/L. Also, the “Ratio IC50” value in data set [6] is 20.
Regarding `CC(C)(C)n1nnnc1C(NCCCNc1ccnc2cc(Cl)ccc12)c1ccccc1` (stereo not drawn), the half-maximal inhibitory concentration (IC50) in data set [1] came out at 39 nM; in [3], 2 nM; in data set [4] it was 27 nM. Moreover, the “Ratio IC50” value in data set [6] was 13.5.
For `CC(C)(C)n1nnnc1C(NCCCCNc1ccnc2cc(Cl)ccc12)c1ccccc1` (stereo not drawn), in that order: 20 nM, 2 nM, 8 nM and 4.
In [4], `Clc1ccc2c(NCCNC(c3ccccc3)c3nnn[nH]3)ccnc2c1` (stereo not drawn) showed an IC50 of 14900 nM.
Still for that read-out and setting: next, `COc1ccc(C(NCCNc2ccnc3cc(Cl)ccc23)c2nnn[nH]2)cc1` (stereo not drawn): 13200 nM.
With `CCN(CC)CCCC(C)Nc1ccnc2cc(Cl)ccc12` (stereo not drawn) [CHLOROQUINE], the Activity in data set [24] is 90.6%.
